{"source": "paper PMC9271465", "about": "(ESMO Open, 2022)", "system": "EGFR T790M-mutated NSCLC", "assay": "phase I dose-escalation: efficacy", "format": "in vivo, patients", "conditions": "FAS", "outline": "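Adults with T790M+ NSCLC (ARMS-confirmed) progressing on prior EGFR-TKIs; 3+3 escalation. Oral tablet, empty stomach: single dose day 1, then after 7 days continuous dosing in 21-day cycles (25–300 mg/day) until progression. CT/MRI brain, CT neck/chest/abdomen, bone scan every eight cycles; assessed at baseline, cycles 2, 4, 6, then every 2 cycles. RECIST v1.1 best overall response; disease control confirmed by imaging every 6 weeks.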"}
{"smiles": "C=CC(=O)Nc1cc(Nc2ncc(Cl)c(Nc3ccccc3C(=O)C(=O)N(C)C)n2)c(OC)cc1N1CCN(C)CC1", "note": "[BPI-15086]", "values": [{"measurement": "Best overall response: Complete response", "setting": "25 mg/day (n = 1)", "value": "0 n (%)"}, {"measurement": "Best overall response: Not evaluable", "setting": "25 mg/day (n = 1)", "value": "0 n (%)"}, {"measurement": "Best overall response: Partial response", "setting": "25 mg/day (n = 1)", "value": "0 n (%)"}, {"measurement": "Best overall response: Progressive disease", "setting": "25 mg/day (n = 1)", "value": "1 (100.0) n (%)"}, {"measurement": "Best overall response: Stable disease", "setting": "25 mg/day (n = 1)", "value": "0 n (%)"}, {"measurement": "PFS, median (95% CI)", "setting": "25 mg/day (n = 1)", "value": "1.5 (NE-NE) months"}, {"measurement": "Best overall response: Complete response", "setting": "50 mg/day (n = 3)", "value": "0 n (%)"}, {"measurement": "Best overall response: Not evaluable", "setting": "50 mg/day (n = 3)", "value": "0 n (%)"}, {"measurement": "Best overall response: Partial response", "setting": "50 mg/day (n = 3)", "value": "0 n (%)"}, {"measurement": "Best overall response: Progressive disease", "setting": "50 mg/day (n = 3)", "value": "1 (33.3) n (%)"}, {"measurement": "Best overall response: Stable disease", "setting": "50 mg/day (n = 3)", "value": "2 (66.7) n (%)"}, {"measurement": "OS, median (95% CI)", "setting": "50 mg/day (n = 3)", "value": "15.0 (8.4-15.0) months"}, {"measurement": "PFS, median (95% CI)", "setting": "50 mg/day (n = 3)", "value": "4.3 (1.6-5.8) months"}, {"measurement": "Best overall response: Complete response", "setting": "100 mg/day (n = 3)", "value": "0 n (%)"}, {"measurement": "Best overall response: Not evaluable", "setting": "100 mg/day (n = 3)", "value": "0 n (%)"}, {"measurement": "Best overall response: Partial response", "setting": "100 mg/day (n = 3)", "value": "1 (33.3) n (%)"}, {"measurement": "Best overall response: Progressive disease", "setting": "100 mg/day (n = 3)", "value": "2 (66.7) n (%)"}, {"measurement": "Best overall response: Stable disease", "setting": "100 mg/day (n = 3)", "value": "0 n (%)"}, {"measurement": "DOR, median (95% CI)", "setting": "100 mg/day (n = 3)", "value": "9.7 (NE-NE) months"}, {"measurement": "OS, median (95% CI)", "setting": "100 mg/day (n = 3)", "value": "16.1 (NE-NE) months"}, {"measurement": "PFS, median (95% CI)", "setting": "100 mg/day (n = 3)", "value": "1.6 (1.5-12.6) months"}, {"measurement": "Best overall response: Complete response", "setting": "200 mg/day (n = 7)", "value": "0 n (%)"}, {"measurement": "Best overall response: Not evaluable", "setting": "200 mg/day (n = 7)", "value": "1 (14.3) n (%)"}, {"measurement": "Best overall response: Partial response", "setting": "200 mg/day (n = 7)", "value": "2 (28.6) n (%)"}, {"measurement": "Best overall response: Progressive disease", "setting": "200 mg/day (n = 7)", "value": "3 (42.9) n (%)"}, {"measurement": "Best overall response: Stable disease", "setting": "200 mg/day (n = 7)", "value": "1 (14.3) n (%)"}, {"measurement": "DOR, median (95% CI)", "setting": "200 mg/day (n = 7)", "value": "6.7 (3.7-9.8) months"}, {"measurement": "PFS, median (95% CI)", "setting": "200 mg/day (n = 7)", "value": "3.0 (1.6-11.3) months"}, {"measurement": "Best overall response: Complete response", "setting": "300 mg/day (n = 3)", "value": "0 n (%)"}, {"measurement": "Best overall response: Not evaluable", "setting": "300 mg/day (n = 3)", "value": "1 (33.3) n (%)"}, {"measurement": "Best overall response: Partial response", "setting": "300 mg/day (n = 3)", "value": "0 n (%)"}, {"measurement": "Best overall response: Progressive disease", "setting": "300 mg/day (n = 3)", "value": "0 n (%)"}, {"measurement": "Best overall response: Stable disease", "setting": "300 mg/day (n = 3)", "value": "2 (66.7) n (%)"}, {"measurement": "OS, median (95% CI)", "setting": "300 mg/day (n = 3)", "value": "9.2 (NE-NE) months"}, {"measurement": "PD, patients", "setting": "25-mg/day", "value": 100, "unit": "%"}, {"measurement": "PR, patients", "setting": "25-mg/day, 50-mg/day, and 300-mg/day groups", "value": "none of the patients"}, {"measurement": "PD, patients", "setting": "50-mg/day", "value": 33.3, "unit": "%"}, {"measurement": "DCR", "setting": "50-mg/day, 2/3 patients", "value": 66.7, "unit": "%"}, {"measurement": "PD, patients", "setting": "100-mg/day", "value": 66.7, "unit": "%"}, {"measurement": "PR, patients", "setting": "100-mg/day", "value": 33.3, "unit": "%"}, {"measurement": "DCR", "setting": "100-mg/day, 1/3 patients", "value": 33.3, "unit": "%"}, {"measurement": "PD, patients", "setting": "200-mg/day", "value": 42.9, "unit": "%"}, {"measurement": "PR, patients", "setting": "200-mg/day", "value": 28.6, "unit": "%"}, {"measurement": "DCR", "setting": "200-mg/day, 3/7 patients", "value": 42.9, "unit": "%"}, {"measurement": "DCR", "setting": "300-mg/day, 2/3 patients", "value": 66.7, "unit": "%"}, {"measurement": "Best overall response: Complete response", "setting": "All (n = 17)", "value": "0 n (%)"}, {"measurement": "Best overall response: Not evaluable", "setting": "All (n = 17)", "value": "2 (11.8) n (%)"}, {"measurement": "Best overall response: Partial response", "setting": "All (n = 17)", "value": "3 (17.6) n (%)"}, {"measurement": "Best overall response: Progressive disease", "setting": "All (n = 17)", "value": "7 (41.2) n (%)"}, {"measurement": "Best overall response: Stable disease", "setting": "All (n = 17)", "value": "5 (29.4) n (%)"}, {"measurement": "DOR, median (95% CI)", "setting": "All (n = 17)", "value": "9.7 (3.7-9.8) months"}, {"measurement": "OS, median (95% CI)", "setting": "All (n = 17)", "value": "15.0 (8.4-16.1) months"}, {"measurement": "PFS, median (95% CI)", "setting": "All (n = 17)", "value": "1.6 (1.6-5.3) months"}, {"measurement": "CR, patients", "setting": "all 17 patients", "value": "No patients showed CR"}, {"measurement": "DCR", "setting": "all 17 patients", "value": 47.1, "unit": "%"}, {"measurement": "ORR", "setting": "all 17 patients", "value": 17.6, "unit": "%"}, {"measurement": "PD, patients", "setting": "all 17 patients", "value": 41.2, "unit": "%"}, {"measurement": "confirmed PR, patients", "setting": "all 17 patients", "value": 17.6, "unit": "%"}, {"measurement": "could not be assessed for response, patients", "setting": "all 17 patients", "value": 11.8, "unit": "%"}, {"measurement": "response", "setting": "one patient of the 25-mg/day dose group", "value": "no response was observed"}, {"measurement": "PD, patients", "setting": "three patients in the 300-mg/day group", "value": "None"}]}
